An excerpt weighted towards active compounds, which were near 1.8% of everything screened.
Jurkat NFkB inh: inhibitors of induced NF-kB luciferase reporter, primary screen, TCR NF-kB activation inhibitor project, cell-based, luminescence, uHTS | Jurkat, PMA/ionomycin-induced NF-kB luciferase reporter | inhibition, % at 4 µM | hit rate 0.53% among 330,000; in the data active = inhibition above about 50%
GalR3 antag: GalR3 antagonists in HEK293 cells, primary screen, cell-based, fluorescence readout; AID 651719, 2012; hit rate 0.44% among 360,000; HEK293 GalR3-CNG cAMP membrane potential fluorescence; galR3 body fused to GalR1 C-terminus; Galanin receptor type 3 (Homo sapiens), O60755; inhibition, % at 3 µM;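 active = inhibition above the screen-wide average plus 3 SD, cut at about 13% in these data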;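 note: forskolin and galanin both at EC90 stimulate the cells; cAMP rise reported by CNG channel membrane potential dye signal; 0% = forskolin plus galanin with DMSO and 100% = forskolin alone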
Target sequence (O60755 1-299 limits assumed): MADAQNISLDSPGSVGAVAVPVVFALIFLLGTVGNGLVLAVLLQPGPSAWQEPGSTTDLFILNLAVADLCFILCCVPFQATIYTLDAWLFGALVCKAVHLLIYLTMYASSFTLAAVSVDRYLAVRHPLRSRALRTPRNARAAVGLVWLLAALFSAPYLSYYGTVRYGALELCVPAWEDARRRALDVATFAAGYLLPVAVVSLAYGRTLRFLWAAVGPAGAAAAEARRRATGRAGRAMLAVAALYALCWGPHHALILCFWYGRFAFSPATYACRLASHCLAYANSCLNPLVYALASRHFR
NR2E3 ag-1: inhibitors of NR2E3-RetCOR corepressor binding, primary screen, NR2E3 agonist project, biochemical, TR-FRET, GST-NR2E3, biotin-RetCOR. Photoreceptor-specific nuclear receptor (Homo sapiens), Q9Y5X4. 1536-well. inhibition of corepressor binding, % at 4.78 µM. hit rate 0.12% among 320,000. AID 2300, 2010;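 active = percent inhibition above the cutoff of mean plus 3 SD of all tested compounds, set per screening campaign, cut at about 20% in these data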;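 note: 0% = DMSO wells and 100% = biotin wells as full block of FRET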
Target sequence (Q9Y5X4 whole entry, looked up): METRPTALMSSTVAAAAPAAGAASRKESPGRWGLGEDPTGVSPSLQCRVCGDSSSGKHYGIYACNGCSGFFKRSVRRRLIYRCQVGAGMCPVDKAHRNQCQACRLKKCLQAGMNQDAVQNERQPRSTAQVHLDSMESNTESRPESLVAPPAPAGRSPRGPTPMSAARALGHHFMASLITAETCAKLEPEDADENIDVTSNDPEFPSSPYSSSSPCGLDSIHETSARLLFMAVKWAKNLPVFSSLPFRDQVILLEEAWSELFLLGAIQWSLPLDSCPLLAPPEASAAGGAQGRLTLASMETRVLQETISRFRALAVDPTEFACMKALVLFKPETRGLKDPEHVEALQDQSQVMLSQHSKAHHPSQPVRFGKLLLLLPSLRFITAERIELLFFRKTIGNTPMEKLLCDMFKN
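Material – GST-tagged NR2E3 plus biotinylated RetCOR corepressor · Quantity – NR2E3 fusion 1.35 nM · Times – 5 h incubation at 4 °C · Medium – pH 7.5 Tris-based buffer · Technique – TR-FRET, Eu(K)-anti-GST donor, streptavidin-D2 acceptor, ex 340, em 617/671 nm · Benchmarks – high control biotin, low control 0.6% DMSO · Format – 1536-well plates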
Gli-Sufu antag: Gli-Sufu pathway antagonists, primary screen, luciferase luminescence, Sufu-KO-LIGHT cells, uHTS | inhibition, % at 5 µM | AID 588413, 2011 | Sufu-KO-LIGHT fibroblasts, Gli luciferase reporter luminescence | hit rate 0.74% among 340,000;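 active = inhibition above about 55%, limit read from the data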;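 note: 0% = DMSO-treated cells and 100% = wells with medium but no cells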
NR2E3 ag-2: NR2E3 agonists in two-hybrid cells, primary screen, cell-based, luminescence, CHO-S, Gal4-NCOR/VP16-NR2E3 | Photoreceptor-specific nuclear receptor (Homo sapiens), Q9Y5X4 | luciferase | inhibition of corepressor binding, % at 3.98 µM | hit rate 0.35% among 360,000 | AID 602229, 2012;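 active = inhibition above the mean of all tested compounds plus 3 SD, cut at about 70% in these data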;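 note: 0% = DMSO with NR2E3 transfected cells and 100% = cells lacking NR2E3 construct; higher means lower luciferase signal from less NR2E3 corepressor binding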
697 NFkB inh: inhibitors of PMA/ionomycin-induced NF-kB reporter, 697 cells, primary screen, B-cell NF-kB inhibitor project, cell-based, luminescence, uHTS; 697 B-cell NF-kB luciferase reporter, 16 h; inhibition, % at 4 µM; hit rate 0.33% among 330,000; AID 435022, 2010; in the data active = inhibition above about 35%
NR2E3 agonist cf: NR2E3 agonists, confirmation, biochemical, TR-FRET. shares compounds with NR2E3 ag-1. activation (reported as inhibition), % at 3.98 µM. hit rate 39% among 360. cell-free NR2E3 corepressor release, 5 h. AID 2379, 2010; in the data active = activation above about 20%
PPARg-NCOR2 ag: agonists of PPARg-NCOR2 corepressor interaction, counter-screen for NR2E3 agonist project, biochemical, TR-FRET. inhibition, % at 3.98 µM. hit rate 45% among 360. TR-FRET PPARg-NCOR2 coregulator interaction. AID 504787, 2011. shares compounds with NR2E3 ag-1; in the data active = inhibition above about 20%;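 note: 0% = DMSO vehicle and 100% = wells without protein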
* hit, by the source's call.

`O=S(=O)(NCc1cccs1)c1cccc(S(=O)(=O)N2CCCCC2)c1` gave Jurkat NFkB inh 6.4, GalR3 antag -2.4, NR2E3 ag-1 34.4*, NR2E3 ag-2 -11.1, 697 NFkB inh 11.1, NR2E3 agonist cf -6.2 and PPARg-NCOR2 ag -6.4.
Cc1ccc2cc3cc(C(=O)N4CC(C)CC(C)C4)oc3nc2c1 (configuration not stated) was read as Jurkat NFkB inh -35.7, GalR3 antag 3.1, NR2E3 ag-1 -2.0, Gli-Sufu antag -43.2, NR2E3 ag-2 -96.3 and 697 NFkB inh -44.5.
CCOC(=O)CN1C(=O)[C@]2(OCCC=C[C@H]2C)c2c(Br)cccc21 was read as GalR3 antag -7.0.
`Nc1ccc2nc(-c3ccc(-c4nc5ccc(N)cc5[nH]4)cc3)[nH]c2c1` gave Jurkat NFkB inh -2.1, GalR3 antag -9.4, NR2E3 ag-1 23.6*, Gli-Sufu antag 1.5, 697 NFkB inh 1.1, NR2E3 agonist cf 10.0 and PPARg-NCOR2 ag 3.6.
For O=C1C=C(N2CCOCC2)c2ccccc2C1=O the results were Jurkat NFkB inh 28.9, GalR3 antag -11.1, NR2E3 ag-1 33.2*, Gli-Sufu antag 12.9, NR2E3 ag-2 17.1, 697 NFkB inh 19.2, NR2E3 agonist cf 37.8* and PPARg-NCOR2 ag 64.6*.
Screening COc1ccc(C(=O)Nc2nnc(Cc3ccccc3)s2)c(OC)c1 returned Jurkat NFkB inh -15.2, GalR3 antag -3.6, NR2E3 ag-1 47.4*, Gli-Sufu antag 0.3, NR2E3 ag-2 -36.6, 697 NFkB inh -15.1, NR2E3 agonist cf -8.8 and PPARg-NCOR2 ag 11.7.
Screening CN(c1ccc(Cl)cc1)c1cc(=O)n(C)c2ccccc12 returned Jurkat NFkB inh -1.3, GalR3 antag -1.3, NR2E3 ag-1 21.2*, Gli-Sufu antag 22.6, NR2E3 ag-2 -19.9, 697 NFkB inh 19.5, NR2E3 agonist cf 2.5 and PPARg-NCOR2 ag 4.8.
CCCn1c(C)cs/c1=N\C(=S)Nc1ccccc1 was read as Jurkat NFkB inh -0.1, GalR3 antag -3.5, NR2E3 ag-1 25.6*, Gli-Sufu antag 9.0, NR2E3 ag-2 0.7, 697 NFkB inh -19.7, NR2E3 agonist cf 17.2 and PPARg-NCOR2 ag 14.3.
For CCOC(=O)c1c(-c2ccc(C)s2)csc1N the results were Jurkat NFkB inh -18.1, GalR3 antag -4.2, NR2E3 ag-1 68.3*, Gli-Sufu antag -10.2, NR2E3 ag-2 -7.6, 697 NFkB inh -6.7, NR2E3 agonist cf -3.5 and PPARg-NCOR2 ag -5.3.
For O=S(=O)(NCc1ccncc1)c1ccccc1 the results were Jurkat NFkB inh 24.4, GalR3 antag -0.1, NR2E3 ag-1 5.2, Gli-Sufu antag 34.1, NR2E3 ag-2 16.3 and 697 NFkB inh -7.5.
CC(=O)N1CCN(C(=O)c2cccc(S(=O)(=O)N3c4ccccc4CC3C)c2)CC1 (configuration not stated) was read as Jurkat NFkB inh -3.1, GalR3 antag -2.7, Gli-Sufu antag 3.5, NR2E3 ag-2 20.1 and 697 NFkB inh -2.9.
CCC(=O)N1CCN(c2nc(CC)nc3sc4c(c23)CCCC4)CC1 was read as Jurkat NFkB inh -2.8, GalR3 antag -4.2, NR2E3 ag-1 -1.7, Gli-Sufu antag -17.2, NR2E3 ag-2 8.7 and 697 NFkB inh -15.7.
Screening Cc1cccc(NC(=O)CSc2ncnc3c2oc2ccccc23)c1 returned Jurkat NFkB inh 4.8, GalR3 antag 4.0, NR2E3 ag-1 60.3*, Gli-Sufu antag -0.9, NR2E3 ag-2 5.1, 697 NFkB inh 17.6, NR2E3 agonist cf 66.2* and PPARg-NCOR2 ag 71.8*.
Cn1nnc(NC(=O)C(c2ccccc2)c2ccccc2)n1 was read as Jurkat NFkB inh 1.3, GalR3 antag -6.9, NR2E3 ag-1 3.4, Gli-Sufu antag 8.6, NR2E3 ag-2 11.1 and 697 NFkB inh 2.7.
For N#CC(c1c(Cl)cccc1N1CCCCC1)N1CCCCC1 (configuration not stated) the results were GalR3 antag -1.2.
`COC(=O)[C@H](Cc1ccccc1)N1C[C@@H](N2CCC[C@H]2C)CS1(=O)=O` gave GalR3 antag -2.3.
For Cc1cc(C2C(C#N)=C(N)SC(N)=C2C#N)c(C)s1 the results were Jurkat NFkB inh -3.1, NR2E3 ag-1 23.6*, Gli-Sufu antag 17.1, NR2E3 ag-2 6.5, 697 NFkB inh 1.5, NR2E3 agonist cf 11.2 and PPARg-NCOR2 ag 38.4*.
For O=C(CC1OC(=O)c2ccccc21)NNC(=O)c1ccc(F)cc1 (configuration not stated) the results were Jurkat NFkB inh 0.5, GalR3 antag -5.0, NR2E3 ag-1 -4.4, Gli-Sufu antag 2.0, NR2E3 ag-2 -5.5 and 697 NFkB inh 11.6.
For O=C(/C=C(\Nc1ccc(Cl)c(C(F)(F)F)c1)c1ccccc1)c1ccccc1 the results were GalR3 antag -6.8.
`CCc1cc2cc(C(=O)Nc3ccc(F)cc3)sc2s1` gave Jurkat NFkB inh -47.9, GalR3 antag -4.4, NR2E3 ag-1 29.6*, Gli-Sufu antag -72.1, NR2E3 ag-2 -5.6, 697 NFkB inh 6.2, NR2E3 agonist cf 3.9 and PPARg-NCOR2 ag -12.6.
For CCCOc1c(Br)cc(C(=O)OCC(=O)NC(=O)c2cccn2C)cc1OC the results were Jurkat NFkB inh 10.9, GalR3 antag -2.0, NR2E3 ag-1 2.8, Gli-Sufu antag 1.8, NR2E3 ag-2 -6.0 and 697 NFkB inh 14.0.
For Cc1cc(=O)n(C2CCS(=O)(=O)C2)[nH]1 (configuration not stated) the results were Jurkat NFkB inh -26.7, GalR3 antag -1.3, NR2E3 ag-1 32.6*, Gli-Sufu antag 9.8, NR2E3 ag-2 -9.6, 697 NFkB inh -12.2, NR2E3 agonist cf -4.9 and PPARg-NCOR2 ag -3.5.
Screening Cc1ccc(S(=O)(=O)N(C)Cc2cc3cc(C)ccc3[nH]c2=O)cc1 returned Jurkat NFkB inh 3.6, GalR3 antag 4.2, NR2E3 ag-1 3.1, Gli-Sufu antag 0.7, NR2E3 ag-2 -5.8 and 697 NFkB inh -41.3.
`COc1ccccc1NC(=O)c1ccccc1C(=O)Nc1ccccc1OC` gave Jurkat NFkB inh 4.3, GalR3 antag 0.3, NR2E3 ag-1 0.4, Gli-Sufu antag -5.6, NR2E3 ag-2 9.1 and 697 NFkB inh 4.2.

High-throughput results deposited in PubChem BioAssay by several laboratories.
